Calls of active or inactive are those of the source. No cut-off for these calls is given here.
Legend:
[1] = target: GABA-A receptor alpha6beta3delta (++); assay: Modulation of rat eGFP-fused GABA-A receptor alpha6beta3delta expressed in HEK293 cells in presence of GABA by patch-clamp assay
Rattus norvegicus [2] = species on record: Rattus norvegicus; assay: Selectivity ratio of IC50 for rat GABA-A receptor alpha6beta2 expressed in HEK293 cells to IC50 for rat GABA-A receptor alpha6beta2delta expressed in HEK293 cells; type: cell-based
[3] = target: Gamma-aminobutyric acid receptor subunit alpha-1/beta-3 (Rattus norvegicus, UniProt P62813+P63079); assay: Modulation of rat […] GABA-A receptor alpha1beta3 expressed in HEK293 cells in presence of GABA by patch-clamp assay; type: cell-based
Method in brief: (§1)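 Whole-cell patch clamp on eGFP-co-transfected HEK 293 cells expressing rat subunits, recorded 48 h post-transfection. KCl/KOH-based pipette solution, pH 7.2. Rising compound concentrations up to 10 µM co-applied with the receptor-specific GABA EC20. Peak currents fitted to a logistic function giving EC50, Hill coefficient and % modulation, mean ± S.E. of n experiments.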

Rattus norvegicus [4] = species on record: Rattus norvegicus; assay: Selectivity ratio of IC50 for rat GABA-A receptor alpha4beta3gamma2 expressed in HEK293 cells to IC50 for rat GABA-A receptor alpha4beta3delta expressed in HEK293 cells; type: cell-based
[5] = target: T1, Gamma-aminobutyric acid receptor subunit alpha-4/beta-3 (Rattus norvegicus) (UniProt P28471+P63079); assay: Modulation of rat […] GABA-A receptor alpha4beta3 expressed in HEK293 cells up to 10 uM in presence of GABA by patch-clamp assay relative to control; type: cell-based
Method in brief: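 Rat GABA-A subunits were transiently co-transfected with eGFP into HEK293 cells on coverslips. Fluorescent cells were recorded by whole-cell patch clamp 48 h later; bath pH 7.4, KCl/KOH pipette pH 7.2. Compound was applied at increasing concentrations up to 10 µM with the receptor-specific GABA EC20. Peak currents were fitted logistically for EC50, Hill and % modulation, as mean ± S.E.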

[6] = target: Gamma-aminobutyric acid receptor subunit alpha-1/beta-3/gamma-2 (Rattus norvegicus) (UniProt P18508+P62813+P63079); assay: Displacement of [3H]EBOB from rat GABA-A receptor alpha1beta3gamma2 expressed in HEK293 cell membranes at 10 uM after 90 mins by liquid scintillation counting analysis relative to control
Method in brief: (§2)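 Crude membranes from HEK 293 cells transiently Ca-phosphate-transfected with rat subunit cDNAs, harvested at 48 h. Membranes (150-200 µg protein) incubated with 3 nM [3H]EBOB in 50 mM Tris/citrate pH 7.3 plus 0.2 M NaCl. Compound up to 10 µM, final DMSO 0.1%, no GABA, 90 min at 21 °C. Bound radioligand collected by GF/C filtration and counted by scintillation.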

[7] = target: Gamma-aminobutyric acid receptor subunit alpha-6/beta-2/delta (Rattus norvegicus, UniProt P18506+P30191+P63138); assay: Displacement of [3H]EBOB from rat GABA-A receptor alpha6beta2delta expressed in HEK293 cell membranes after 90 mins by liquid scintillation counting analysis
Method in brief: as §2

[8] = target: Gamma-aminobutyric acid receptor subunit alpha-6/beta-3 (Rattus norvegicus) (UniProt P30191+P63079); assay: Displacement of [3H]EBOB from rat GABA-A receptor alpha6beta3 expressed in HEK293 cell membranes up to 10 uM after 90 mins by liquid scintillation counting analysis relative to control
Method in brief: as §2

[9] = target: Gamma-aminobutyric acid receptor subunit alpha-4/beta-3 (Rattus norvegicus, UniProt P28471+P63079); assay: Displacement of [3H]EBOB from rat GABA-A receptor alpha4beta3 expressed in HEK293 cell membranes after 90 mins by liquid scintillation counting analysis
Method in brief: as §2

[10] = target: Gamma-aminobutyric acid receptor subunit alpha-6/beta-2 (Rattus norvegicus) (UniProt P30191+P63138); assay: Displacement of [3H]EBOB from rat GABA-A receptor alpha6beta2 expressed in HEK293 cell membranes up to 10 uM after 90 mins by liquid scintillation counting analysis relative to control
Method in brief: as §2

[11] = target: T2, Gamma-aminobutyric acid receptor subunit alpha-1/beta-3 (Rattus norvegicus) (UniProt P62813+P63079); assay: Modulation of rat […] GABA-A receptor alpha1beta3 expressed in HEK293 cells up to 10 uM in presence of GABA by patch-clamp assay relative to control; type: cell-based
Method in brief: as §1

[12] = target: T2, Gamma-aminobutyric acid receptor subunit alpha-1/beta-3 (Rattus norvegicus); assay: Displacement of [3H]EBOB from rat GABA-A receptor alpha1beta3 expressed in HEK293 cell membranes at 10 uM after 90 mins by liquid scintillation counting analysis relative to control
Method in brief: as §2

[13] = target: Gamma-aminobutyric acid receptor subunit alpha-6/beta-2/delta (Rattus norvegicus) (UniProt P18506+P30191+P63138); assay: Displacement of [3H]EBOB from rat GABA-A receptor alpha6beta2delta expressed in HEK293 cell membranes up to 10 uM after 90 mins by liquid scintillation counting analysis relative to control
Method in brief: as §2

[14] = target: Gamma-aminobutyric acid receptor subunit alpha-4/beta-3/gamma-2 (Rattus norvegicus) (UniProt P18508+P28471+P63079); assay: Modulation of rat eGFP-fused GABA-A receptor alpha4beta3gamma2 expressed in HEK293 cells at <=1 uM in presence of GABA by patch-clamp assay relative to control; type: cell-based
Rattus norvegicus [15] = species on record: Rattus norvegicus; assay: Selectivity ratio of IC50 for rat GABA-A receptor alpha6beta3gamma2 expressed in HEK293 cells to IC50 for rat GABA-A receptor alpha6beta3delta expressed in HEK293 cells; type: cell-based
[16] = target: T1, Gamma-aminobutyric acid receptor subunit alpha-4/beta-3 (Rattus norvegicus); assay: Displacement of [3H]EBOB from rat GABA-A receptor alpha4beta3 expressed in HEK293 cell membranes up to 10 uM after 90 mins by liquid scintillation counting analysis relative to control
Method in brief: as §2

[17] = target: Gamma-aminobutyric acid receptor subunit alpha-6/beta-3/delta (Rattus norvegicus) (UniProt P18506+P30191+P63079); assay: (§3) Displacement of [3H]EBOB from rat GABA-A receptor alpha6beta3delta expressed in HEK293 cell membranes after 90 mins in presence of GABA by liquid scintillation counting analysis
[18] = target: Gamma-aminobutyric acid receptor subunit alpha-6/beta-3/delta (Rattus norvegicus, UniProt P18506+P30191+P63079); assay: as §3
[19] = target: T1, Gamma-aminobutyric acid receptor subunit alpha-4/beta-3 (Rattus norvegicus); assay: Agonist activity at rat […] GABA-A receptor alpha4beta3 expressed in HEK293 cells assessed as ratio of I0 to GABA Imax at 10 uM in absence of GABA by patch-clamp assay; type: cell-based
Method in brief: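 Whole-cell patch clamp on single fluorescent HEK 293 cells 48 h after transient co-transfection with rat subunit cDNAs plus eGFP. Extracellular solution 135 mM NaCl, 5.3 mM KCl, 2 mM CaCl2, 2 mM MgSO4, 10 mM HEPES pH 7.4, perfused 3 mL/min. Compound at 10 µM without GABA. Current expressed relative to 1 mM GABA at the same receptor (I0/Imax GABA), mean ± S.D. of n experiments.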

Sequence of Gamma-aminobutyric acid receptor subunit alpha-6/beta-3/delta (P18506 whole entry): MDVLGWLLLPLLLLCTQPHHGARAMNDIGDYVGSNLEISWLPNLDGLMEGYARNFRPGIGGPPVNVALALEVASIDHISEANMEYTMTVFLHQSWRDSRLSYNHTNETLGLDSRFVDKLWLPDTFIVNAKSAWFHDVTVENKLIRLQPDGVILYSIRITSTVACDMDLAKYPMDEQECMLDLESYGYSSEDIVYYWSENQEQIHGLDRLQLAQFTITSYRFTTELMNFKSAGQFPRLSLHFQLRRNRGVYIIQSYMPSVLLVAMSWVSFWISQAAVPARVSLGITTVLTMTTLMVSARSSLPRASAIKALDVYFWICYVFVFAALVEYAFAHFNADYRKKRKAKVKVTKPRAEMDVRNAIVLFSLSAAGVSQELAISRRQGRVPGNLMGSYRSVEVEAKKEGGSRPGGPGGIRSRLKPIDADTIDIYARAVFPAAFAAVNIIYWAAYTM
Sequence of Gamma-aminobutyric acid receptor subunit alpha-6/beta-3/delta (P30191 whole entry): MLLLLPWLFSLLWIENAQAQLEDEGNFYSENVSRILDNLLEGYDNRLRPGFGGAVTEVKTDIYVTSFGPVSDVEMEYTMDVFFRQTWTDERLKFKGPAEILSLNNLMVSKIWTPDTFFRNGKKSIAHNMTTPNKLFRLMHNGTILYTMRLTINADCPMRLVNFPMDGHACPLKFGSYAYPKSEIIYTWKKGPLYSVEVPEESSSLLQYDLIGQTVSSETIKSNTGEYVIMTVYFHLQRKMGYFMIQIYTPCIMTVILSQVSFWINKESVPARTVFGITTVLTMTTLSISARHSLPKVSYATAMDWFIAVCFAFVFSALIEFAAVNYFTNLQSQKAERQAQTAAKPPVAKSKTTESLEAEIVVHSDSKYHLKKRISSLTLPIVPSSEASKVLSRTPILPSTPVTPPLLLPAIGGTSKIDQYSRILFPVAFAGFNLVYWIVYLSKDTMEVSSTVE
Sequence of Gamma-aminobutyric acid receptor subunit alpha-6/beta-3/delta (P63079 whole entry): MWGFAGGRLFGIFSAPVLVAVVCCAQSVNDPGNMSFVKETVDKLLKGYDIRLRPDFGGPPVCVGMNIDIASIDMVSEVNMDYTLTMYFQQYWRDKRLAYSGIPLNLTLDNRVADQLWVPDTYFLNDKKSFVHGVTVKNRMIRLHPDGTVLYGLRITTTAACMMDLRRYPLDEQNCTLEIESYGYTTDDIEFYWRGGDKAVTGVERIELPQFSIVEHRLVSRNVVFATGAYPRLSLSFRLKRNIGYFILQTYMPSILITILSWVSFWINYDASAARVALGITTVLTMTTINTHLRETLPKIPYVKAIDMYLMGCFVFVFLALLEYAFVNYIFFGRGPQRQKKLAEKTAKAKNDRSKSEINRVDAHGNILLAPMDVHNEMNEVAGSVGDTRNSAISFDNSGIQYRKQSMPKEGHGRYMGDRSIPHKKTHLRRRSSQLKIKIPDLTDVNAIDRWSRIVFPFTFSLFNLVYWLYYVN
Sequence of Gamma-aminobutyric acid receptor subunit alpha-6/beta-2/delta (P18506 whole entry): as the sequence (P18506 whole entry) above
Sequence of Gamma-aminobutyric acid receptor subunit alpha-6/beta-2/delta (P30191 whole entry): as the sequence (P30191 whole entry) above
Sequence of Gamma-aminobutyric acid receptor subunit alpha-6/beta-2/delta (P63138 whole entry): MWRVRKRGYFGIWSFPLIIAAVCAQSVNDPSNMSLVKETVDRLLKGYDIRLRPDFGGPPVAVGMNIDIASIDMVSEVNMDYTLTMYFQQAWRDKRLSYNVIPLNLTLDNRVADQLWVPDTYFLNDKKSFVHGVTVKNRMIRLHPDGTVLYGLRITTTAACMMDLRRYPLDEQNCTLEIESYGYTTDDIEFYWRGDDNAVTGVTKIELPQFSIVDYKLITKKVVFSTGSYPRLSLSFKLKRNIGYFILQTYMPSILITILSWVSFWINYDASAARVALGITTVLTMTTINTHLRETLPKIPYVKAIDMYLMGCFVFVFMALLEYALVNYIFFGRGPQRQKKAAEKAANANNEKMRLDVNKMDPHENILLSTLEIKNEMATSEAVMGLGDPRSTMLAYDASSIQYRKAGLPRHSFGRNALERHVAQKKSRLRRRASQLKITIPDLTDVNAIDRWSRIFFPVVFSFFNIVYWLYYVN
Sequence of Gamma-aminobutyric acid receptor subunit alpha-1/beta-3 (P62813 whole entry): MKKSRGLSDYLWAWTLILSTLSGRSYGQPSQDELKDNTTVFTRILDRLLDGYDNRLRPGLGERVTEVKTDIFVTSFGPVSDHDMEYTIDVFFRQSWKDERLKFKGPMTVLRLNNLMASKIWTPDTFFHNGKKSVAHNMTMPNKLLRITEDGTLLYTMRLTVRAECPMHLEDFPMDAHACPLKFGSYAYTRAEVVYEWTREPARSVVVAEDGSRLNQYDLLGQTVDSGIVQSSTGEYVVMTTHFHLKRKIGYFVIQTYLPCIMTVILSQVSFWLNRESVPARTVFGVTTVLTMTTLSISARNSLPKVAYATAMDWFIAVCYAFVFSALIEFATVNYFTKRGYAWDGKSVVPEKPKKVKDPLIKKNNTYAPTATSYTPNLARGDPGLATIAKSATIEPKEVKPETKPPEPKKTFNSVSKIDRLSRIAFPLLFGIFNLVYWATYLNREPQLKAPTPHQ
Sequence of Gamma-aminobutyric acid receptor subunit alpha-1/beta-3 (P63079 whole entry): as the sequence (P63079 whole entry) above
Sequence of Gamma-aminobutyric acid receptor subunit alpha-4/beta-3 (P28471 whole entry): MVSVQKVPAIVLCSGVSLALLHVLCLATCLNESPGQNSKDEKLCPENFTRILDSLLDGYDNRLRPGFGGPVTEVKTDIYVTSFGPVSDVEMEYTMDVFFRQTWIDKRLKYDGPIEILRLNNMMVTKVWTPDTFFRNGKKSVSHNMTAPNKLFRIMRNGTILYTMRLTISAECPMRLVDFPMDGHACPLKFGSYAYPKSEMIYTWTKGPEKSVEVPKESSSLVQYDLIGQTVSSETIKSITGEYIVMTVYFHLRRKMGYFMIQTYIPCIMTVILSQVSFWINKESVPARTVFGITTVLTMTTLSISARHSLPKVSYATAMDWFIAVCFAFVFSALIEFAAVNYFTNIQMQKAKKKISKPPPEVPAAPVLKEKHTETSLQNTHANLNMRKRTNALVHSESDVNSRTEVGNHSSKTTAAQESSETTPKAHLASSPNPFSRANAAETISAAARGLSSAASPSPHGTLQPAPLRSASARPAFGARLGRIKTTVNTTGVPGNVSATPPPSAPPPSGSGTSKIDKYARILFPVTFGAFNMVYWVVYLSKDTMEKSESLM
Sequence of Gamma-aminobutyric acid receptor subunit alpha-4/beta-3 (P63079 whole entry): as the sequence (P63079 whole entry) above

EC50 [1]: 0.13 µM
EC50 [3]: 0.1 µM
Activity [5]: 168%
Imax [6]: 13%
IC50 [7]: 0.15 µM
Imax [8]: 90%
IC50 [9]: 1.86 µM
Imax [10]: 93%
Activity [11]: 35%
Imax [12]: 25%
Imax [13]: 82%
Activity [14]: inactive
Imax [16]: 80%
Imax [17]: 88%
IC50 [18]: 0.37 µM
Ratio [19]: 0.124
SMILES: O=C(Nc1c(-c2cccs2)nc2c(Br)cc(Br)cn12)c1ccc(Cl)cc1
Ratio IC50 (Rattus norvegicus [2]): 4
Ratio IC50 (Rattus norvegicus [4]): 7
Ratio IC50 (Rattus norvegicus [15]): 3

Source: ChEMBL document CHEMBL4190374, “Structure-Function Evaluation of Imidazopyridine Derivatives Selective for δ-Subunit-Containing γ-Aminobutyric Acid Type A (GABAA) Receptors” (J Med Chem, 2018)
